The text below walks through data of ChEMBL document CHEMBL1122229, “alpha-adrenoreceptor reagents. 1. Synthesis of some 1,4-benzodioxans as selective presynaptic alpha 2-adrenoreceptor antagonists and potential antidepressants” (J Med Chem, 1983).

The source made the active and inactive calls. The rule behind the calls is not given here.

Test [1] relates to Alpha-2 adrenergic receptor (Rattus norvegicus). As to the kind of experiment: In vitro presynaptic agonist potency at Alpha-2 adrenergic receptor in rat or mouse vas deferens relative to clonidine; IA means inactive.
Test [2] has as its target T1, Adrenergic receptor alpha-1 (Rattus norvegicus) (UniProt P15823+P23944+P43140). The test is described as follows: In vitro postsynaptic antagonist potency at alpha-1 adrenergic receptor in rat anococcygeus relative to compound 5 (RX781094). In kind it is functional.
The nature of test [3]: In vitro antagonism at Alpha-2 adrenergic receptor in rat or mouse vas deferens relative to RX781094. In kind it is functional. In short, it runs like this:
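Prostatic half of vas deferens from male Sprague–Dawley rats (200–250 g; Krebs, 30 °C, 95% O2/5% CO2, 0.1 Hz, 3-ms, 40 V) or from mice (magnesium-free Krebs, 100–140 V). Tension 0.5 g; isometric twitch recording. […] The concentration giving 50% reversal of the inhibition was compared with standard 5 in the same tissue.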

Test [4] deals with T1, Adrenergic receptor alpha-1 (Rattus norvegicus). The test is described as follows: In vitro postsynaptic agonist potency at alpha-1 adrenergic receptor in rat anococcygeus muscle relative to phenylephrine; IA means inactive. The format is functional, tissue-based. A digest of the protocol:
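Rat anococcygeus muscle (male Sprague–Dawley rats, 200–250 g) suspended at 0.5 g initial tension in a 50-mL organ bath. […] Standard dose-response curves were run before and after the analogue's curve.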

In test [5] the test system is Alpha-2 adrenergic receptor (Rattus norvegicus). The test is described as follows: In vitro presynaptic agonist potency at alpha-2 adrenergic receptor in rat or mouse vas deferens relative to clonidine; Inactive.
Test [6] addresses T1, Adrenergic receptor alpha-1 (Rattus norvegicus). The test is described as follows: In vitro postsynaptic antagonist potency at alpha-1 adrenergic receptor in rat anococcygeus relative to compound 5 (RX781094); AG means compound is agonist. The format is functional. The settings on record: filed as agonist.
Test [7] has the same target. The test is described as follows: In vitro postsynaptic agonist potency at alpha-1 adrenergic receptor in rat anococcygeus muscle relative to phenylephrine. In kind it is functional, tissue-based.
Test [8] has the same target. As to the kind of experiment: Ratio of presynaptic antagonist potency to postsynaptic antagonist potency. The format is functional.
The target in test [9] is T2, Adrenergic receptor alpha-2 (Rattus norvegicus) (UniProt P22086+P19328+P22909). The test is described as follows: In vitro presynaptic agonist potency at alpha-2 adrenergic receptor in rat or mouse vas deferens relative to clonidine; IA means inactive. In kind it is functional, tissue-based. A digest of the protocol:
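Field-stimulated rat or mouse vas deferens (Krebs, 30 °C, 95% O2/5% CO2, 3-ms pulses at 0.1 Hz) with isometric twitch recording. […] Standard dose-response curves were run before and after the analogue's curve.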

Test [10] deals with Alpha-2 adrenergic receptor (Rattus norvegicus). The test is described as follows: In vitro presynaptic antagonist potency at alpha-2 adrenergic receptor in rat or mouse vas deferens; IA means compound is inactive.
Test [11] deals with T1, Adrenergic receptor alpha-1 (Rattus norvegicus). As to the kind of experiment: In vitro postsynaptic antagonist potency at alpha-1 adrenergic receptor in rat anococcygeus relative to compound 5 (RX781094); IA means compound is inactive. The format is functional.
In test [12] the target is T2, Adrenergic receptor alpha-2 (Rattus norvegicus). As to the kind of experiment: In vitro presynaptic agonist potency at alpha-2 adrenergic receptor in rat or mouse vas deferens relative to clonidine. In kind it is functional, tissue-based. In short, it runs like this:
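Field-stimulated rat or mouse vas deferens under 0.5 g tension, at 0.1 Hz with 3-ms pulses, 30 °C, gassed with 95% O2/5% CO2. Contractions were recorded isometrically. Standard dose-response curves were run before and after each analogue curve. Potency was expressed relative to the standard in the same experiment.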

Test [13] has as its system Alpha-2 adrenergic receptor (Rattus norvegicus). As to the kind of experiment: In vitro presynaptic agonist potency at alpha-2 adrenergic receptor in rat or mouse vas deferens relative to clonidine; IA means inactive.
Test [14] has as its target T1, Adrenergic receptor alpha-1 (Rattus norvegicus). As to the kind of experiment: In vitro postsynaptic antagonist potency at alpha-1 adrenergic receptor in rat anococcygeus. In kind it is functional.
Test [15] has as its target T2, Adrenergic receptor alpha-2 (Rattus norvegicus). The test is described as follows: In vitro presynaptic antagonist potency at alpha-2 adrenergic receptor in rat or mouse vas deferens relative to compound 5 (RX781094). In kind it is functional, tissue-based. A digest of the protocol:
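Prostatic halves of rat vas deferens (male Sprague–Dawley rats, 200–250 g; Krebs, 30 °C, 95% O2/5% CO2; 3-ms, 40 V, 0.1 Hz field pulses) or mouse vas deferens (Mg-free Krebs, 30 °C; 3-ms pulses, 0.1 Hz, 100–140 V) were used, with isometric twitch recording. […] The concentration giving 50% reversal was compared with the RX781094 standard in the same tissue.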

Take `N/C(=N\CC(=O)O)C1COc2ccccc2O1` (stereo not given): the Agonist potency result in [1] and in [4] was “inactive” throughout. Moreover, the Antagonist potency in test [2] is less than 0.023; in [3], less than 0.0003.
For the compound `Oc1cccc2c1OCC(C1=NCCN1)O2` (stereo not given), the Agonist potency result in test [5] is “inactive”. Further, the Antagonist potency entry in [6] was “Agonist”; in test [3] it was 0.018. In [7], the Agonist potency is 0.017.
Take `COc1ccc2c(c1)OC(C1=NCCN1)CO2` (stereo not given): the Selectivity in [8] amounted to 0.09. Besides, the Agonist potency result in [9] and in [4] was “inactive” each time. For the same compound, the values for the Antagonist potency in test [2] and in test [3] were 0.225 and 0.02, respectively.
For `c1ccc2c(c1)OCC(c1nn[nH]n1)O2` (stereo not given), the Antagonist potency entry in [10] and in test [11] was “inactive” throughout. For the same compound, the Agonist potency entry in test [9] and in [4] was “inactive” in each case.
Take `COc1ccccc1OCC1=NCCN1`: the Agonist potency in test [12] stood at 0.001; in test [7] it was 10. Moreover, the Antagonist potency entry in test [11] and in [13] was “inactive” in each case.
As to `Nc1nc(N)nc(C2COc3ccccc3O2)n1` (stereo not given), the Antagonist potency result in [10] and in [11] was “inactive” each time. The Agonist potency result in [5] and in [4] was “inactive” in each case.
For `Oc1ccc2c(c1)OCC(C1=NCCN1)O2` (stereo not given), the Agonist potency in test [12] amounted to 0.015; in test [7], 0.55. Besides, the Antagonist potency entry is “Agonist” in test [6] and 0.017 in test [3].
Turning to `c1ccc2c(c1)OCC(C1=NCCS1)O2` (stereo not given), the Antagonist potency result in test [10] and in [11] was “inactive” throughout. In addition, the Agonist potency result in test [9] and in test [4] was “inactive” each time.
Take `NC(=NO)C1COc2ccccc2O1` (stereo not given): the Antagonist potency in test [14] turned out to be 0.01. In [9], the Agonist potency result is “inactive”.
Turning to `Cc1cc2c(cc1C)OC(C1=NCCN1)CO2` (stereo not given), the Selectivity in test [8] was found to be 0.1. Further, the Agonist potency entry in [5] and in [4] was “inactive” throughout. Also, the Antagonist potency in [2] was determined as 0.64; in test [3], 0.06.
On to `Clc1cc2c(cc1Cl)OC(C1=NCCN1)CO2` (stereo not given), for which the Antagonist potency stood at 0.003 in [15] and 0.3 in test [2]. In addition, the Selectivity in test [8] is 0.01. Also, the Agonist potency entry in test [5] and in test [4] was “inactive” in each case.
As for `COc1cccc(OC)c1OCC/N=C(\N)C1COc2ccccc2O1` (stereo not given), the Antagonist potency in test [15] was 0.001; in test [2], 0.1. For the same compound, in test [8], the Selectivity worked out at 0.01. In test [12], this compound came in with an Agonist potency of 0.0001. Further, the Agonist potency entry in [4] is “inactive”.
Turning to `Clc1ccc2c(c1)OCC(C1=NCCN1)O2` (stereo not given), in test [8], the Selectivity is 0.01. The Agonist potency entry in test [5] was “inactive”. The compound also showed an Agonist potency in test [7] of 0.005. Moreover, the Antagonist potency in test [2] was found to be 1; in test [3], 0.01.
With `Nc1noc(C2COc3ccccc3O2)n1` (stereo not given), the Agonist potency in test [12] was 0.0001. In addition, the Antagonist potency result in test [11] and in test [13] was “inactive” throughout. The Agonist potency result in test [4] is “inactive”.
Turning to `COc1cccc2c1OC(C1=NCCN1)CO2` (stereo not given), in test [8], the Selectivity turned out to be 0.14. The Agonist potency entry in [9] and in test [4] was “inactive” in each case. Moreover, the values for the Antagonist potency in [2] and in test [3] were 0.9 and 0.12, respectively.
Consider `O=[N+]([O-])c1cccc2c1OC(C1=NCCN1)CO2` (stereo not given), for which, in [8], the Selectivity worked out at 0.22. The Agonist potency entry in test [9] and in test [4] was “inactive” each time. In addition, the results for the Antagonist potency in [2] and in [3] were 0.09 and 0.02, respectively.
For the compound `Fc1ccc2c(c1)OCC(C1=NCCN1)O2` (stereo not given), the Selectivity in [8] stood at 0.1. Further, the Agonist potency result in test [5] and in test [4] was “inactive” throughout. Also, the values for the Antagonist potency in [2] and in [3] were 0.1 and 0.01, respectively.
As for `Cc1ccc(C)c2c1OCC(C1=NCCN1)O2` (stereo not given), the Agonist potency turned out to be 0.19 in [12] and 2.5 in test [7]. Further, the Antagonist potency result in test [6] is “Agonist”; in [3], 0.005.
In the case of `N=C(NN1CCOCC1)C1COc2ccccc2O1` (stereo not given), the Antagonist potency entry in test [10] and in test [11] was “inactive” throughout. Moreover, the Agonist potency result in [9] and in test [4] was “inactive” in each case.
On to `Brc1ccc2c(c1)OCC(C1=NCCN1)O2` (stereo not given), for which, in test [5], the Agonist potency result is “inactive”. In test [11], the Antagonist potency result is “inactive”. The Agonist potency in test [7] was 0.05. The Antagonist potency in test [3] is listed as 0.01.
With `Brc1cc2c(cc1Br)OC(C1=NCCN1)CO2` (stereo not given), the Selectivity in [8] turned out to be 0.01. Further, the Agonist potency result in test [1] was “inactive”. For the same compound, in test [7], the Agonist potency worked out at 0.02. The results for the Antagonist potency in test [2] and in test [3] were 0.1 and 0.001, respectively.
Turning to `Clc1ccc(Cl)c2c1OCC(C1=NCCN1)O2` (stereo not given), the Antagonist potency in test [15] is 0.26; in test [6] it was “Agonist”. Further, the figures for the Agonist potency in test [12] and in test [7] were 0.02 and 0.55, respectively.
Regarding `O=[N+]([O-])c1ccc2c(c1)OCC(C1=NCCN1)O2` (stereo not given), the Agonist potency result in [9] and in test [4] was “inactive” throughout. Also, the Antagonist potency in [2] is less than 0.02; in test [3], less than 0.0003.
Consider `Cc1cccc2c1OC(C1=NCCN1)CO2` (stereo not given), for which the Antagonist potency was 0.5 in [15] and “Agonist” in test [6]. Further, the results for the Agonist potency in test [12] and in test [7] were 0.01 and 2.1, respectively.
`Oc1ccc2c(c1)OC(C1=NCCN1)CO2` (stereo not given): the values for the Agonist potency in [12] and in [7] were 0.15 and 1.1, respectively. Besides, the values for the Antagonist potency entry in test [6] and in test [3] were “Agonist” and 0.036, respectively.
As to `Oc1cccc2c1OC(C1=NCCN1)CO2` (stereo not given), in test [8], the Selectivity amounted to 0.2. In addition, the Agonist potency entry in [9] and in test [4] was “inactive” each time. The Antagonist potency in test [2] came to 0.2; in [3], 0.04.
In the case of `COCC/N=C(\N)C1COc2ccccc2O1` (stereo not given), the Antagonist potency entry in [10] is “inactive”. In addition, the Agonist potency entry in test [9] and in test [4] was “inactive” in each case. For the same compound, the Antagonist potency in test [2] came out at 0.1.
On to `COc1ccc2c(c1)OCC(C1=NCCN1)O2` (stereo not given), for which, in test [9], the Agonist potency entry is “inactive”. This compound also showed an Agonist potency in test [7] of 0.005. Moreover, the Antagonist potency in [3] turned out to be 0.006.
Regarding `Clc1cccc2c1OC(C1=NCCN1)CO2` (stereo not given), the Agonist potency in [12] was 0.67; in test [7], 0.4. Further, the Antagonist potency entry is “Agonist” in test [6] and 0.49 in [3].
Consider `c1ccc2c(c1)OCC(C1=NCCCN1)O2` (stereo not given), for which the Antagonist potency in test [15] is 0.01; in test [2], 0.1. In addition, the Selectivity in test [8] came out at 0.1. For the same compound, the Agonist potency result in test [9] and in test [4] was “inactive” in each case.
`N=C(N)C1COc2ccccc2O1` (stereo not given) registered an Antagonist potency in test [15] of 0.01. In test [9], the Agonist potency result is “inactive”. Moreover, the Agonist potency in [7] was found to be 0.05.
`COc1cccc2c1OCC(C1=NCCN1)O2` (stereo not given): the Agonist potency entry in test [9] was “inactive”. Moreover, the Antagonist potency entry in [11] was “inactive”. For the same compound, the Agonist potency in test [7] was determined as 5. The Antagonist potency in test [3] was 0.001.
